According to ChEMBL document CHEMBL5252663, “Evaluation of 1,3,4-Thiadiazole Carbonic Anhydrase Inhibitors for Gut Decolonization of Vancomycin-Resistant Enterococci” (ACS Med Chem Lett, 2023):
Converted amounts (≈) assume the structure as drawn. The source made the active and inactive calls. The calls are words filed in the database; no cut-off is given here.

Legend:
Enterococcus faecium [1] = experiment: Antibacterial activity against vancomycin-resistant Enterococcus faecium HM-952 infected in C57BL/6 mouse assessed as reduction in bacterial burden in ileum at 20 mg/kg,po qd measured after 9 days of administration; assay type: functional; design: scale not given: the % may be the effect or the level left; conditions: time 9 day
Procedure, shortened: (§1)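 C57BL/6 mice given ampicillin in drinking water (0.5 g/L) for 7 days, then gavaged orally with 5.39 × 10^8 CFU/mL E. faecium HM-952. Colonization was allowed for 7 days. Randomized groups (n = 7) got 20 mg/kg by oral gavage once daily for 8 days. Vehicle was dimethylacetamide:20% propylene glycol:40% PEG 400:30% PBS. Fecal CFU was counted on days 0, 3, 5 and 7, and ileal and cecal CFU at day 9 after euthanasia. Comparison was against vehicle.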

Enterococcus faecium [2] = experiment: Antibacterial activity against Enterococcus faecium HM-952 assessed as inhibition of bacterial growth incubated for 18 to 20 hrs by broth microdilution assay; assay type: functional; conditions: time 18-20 hrs
Enterococcus faecium [3] = experiment: Antibacterial activity against vancomycin-resistant Enterococcus faecium HM-952 infected in C57BL/6 mouse assessed as log reduction in bacterial colony forming unit in cecum at 20 mg/kg,po qd measured after 9 days of administration; assay type: functional; conditions: time 9 day; procedure, shortened: as §1
[4] = Efflux ratio of apparent permeability across basolateral to apical over apical to basolateral side in human Caco2 cells; assay type: ADME, cell-based; conditions: Caco-2
Procedure, shortened: (§2)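 Caco-2 monolayer transport measured in both directions, apical→basolateral and basolateral→apical, and reported as apparent permeability (×10–6 cm/s). Efflux ratio is calculated as Papp B→A divided by Papp A→B.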

[5] = Apparent permeability across apical to basolateral side in human Caco2 cells; assay type: ADME, cell-based; conditions: Caco-2; procedure, shortened: as §2
Enterococcus faecium [6] = experiment: Antibacterial activity against vancomycin-resistant Enterococcus faecium HM-952 infected in C57BL/6 mouse assessed as reduction in bacterial burden in feces at 20 mg/kg,po qd measured after 5 days of administration; assay type: functional; design: scale not given: the % may be the effect or the level left; procedure, shortened: as §1
[7] = Distribution coefficient between 1-Octanol and PBS buffer, logD of the compound at pH 7.4 incubated for 140 mins by HPLC anlaysis; assay type: physicochemical; conditions: 1-octanol/PBS buffer
Enterococcus faecium [8] = experiment: Antibacterial activity against vancomycin-resistant Enterococcus faecium HM-952 infected in C57BL/6 mouse assessed as reduction in bacterial burden in cecum at 20 mg/kg,po qd measured after 9 days of administration; assay type: functional; design: scale not given: the % may be the effect or the level left; conditions: time 9 day; procedure, shortened: as §1
Enterococcus faecium [9] = experiment: Antibacterial activity against vancomycin-resistant Enterococcus faecium HM-952 infected in C57BL/6 mouse assessed as log reduction in bacterial colony forming unit in feces at 20 mg/kg,po qd measured after 5 days of administration; assay type: functional; conditions: time 5 day; procedure, shortened: as §1
[10] = Apparent permeability across basolateral to apical side in human Caco2 cells; assay type: ADME, cell-based; conditions: Caco-2; procedure, shortened: as §2
Enterococcus faecium [11] = experiment: Antibacterial activity against vancomycin-resistant Enterococcus faecium HM-952 infected in C57BL/6 mouse assessed as reduction in bacterial burden in feces at 20 mg/kg,po qd measured after 7 days of administration; assay type: functional; design: scale not given: the % may be the effect or the level left; conditions: time 7 day; procedure, shortened: as §1
Enterococcus faecium [12] = experiment: Antibacterial activity against vancomycin-resistant Enterococcus faecium HM-952 infected in C57BL/6 mouse assessed as log reduction in bacterial colony forming unit in feces at 20 mg/kg,po qd measured after 3 days of administration; assay type: functional; conditions: time 3 day; procedure, shortened: as §1
[13] = Permeability across apical to basolateral side in human Caco-2 cells assessed as drug recovery; assay type: ADME, cell-based; conditions: read-out: Drug recovery
Enterococcus faecium [14] = experiment: Antibacterial activity against vancomycin-resistant Enterococcus faecium HM-952 infected in C57BL/6 mouse assessed as reduction in bacterial burden in feces at 20 mg/kg,po qd measured after 3 days of administration; assay type: functional; design: scale not given: the % may be the effect or the level left; procedure, shortened: as §1
[15] = Distribution coefficient between 1-Octanol and PBS buffer, logD of the compound at pH 6.5 incubated for 140 mins by HPLC anlaysis; assay type: physicochemical; conditions: 1-octanol/PBS buffer
Enterococcus faecium [16] = experiment: Antibacterial activity against vancomycin-resistant Enterococcus faecium HM-952 infected in C57BL/6 mouse assessed as log reduction in bacterial colony forming unit in ileum at 20 mg/kg,po qd measured after 9 days of administration; assay type: functional; conditions: time 9 day; procedure, shortened: as §1
Enterococcus faecium [17] = experiment: Antibacterial activity against vancomycin-resistant Enterococcus faecium HM-952 infected in C57BL/6 mouse assessed as log reduction in bacterial colony forming unit in feces at 20 mg/kg,po qd measured after 7 days of administration; assay type: functional; conditions: time 7 day; procedure, shortened: as §1
[18] = Aqueous solubility of the compound in PBS buffer at pH 7.4 by HPLC analysis; assay type: physicochemical
Procedure, shortened: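 Solubility is measured in phosphate-buffered saline at pH 7.4 and quantified against a calibration curve whose highest point is 200 μM, so the upper reportable value is >200 μM.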

With `CC(C)(C)CC(=O)Nc1nnc(S(N)(=O)=O)s1` the Activity (Enterococcus faecium [1]) was 98.9%, the MIC (Enterococcus faecium [2]) was 0.03 µg/mL (≈ 0.108 µM) and the Activity (Enterococcus faecium [3]) was 2.36 log10CFU. It also gave an efflux ratio [4] of 2.22, a Papp A→B [5] of 3.7 ×10⁻⁶ cm/s and an Activity (Enterococcus faecium [6]; time 5 day) of 92.6%. It also gave a logD at 2.333 h [7] of 1.36, an Activity (Enterococcus faecium [8]) of 99.6% and an Activity (Enterococcus faecium [9]) of 1.13 log10CFU. The Papp B→A [10] was 8.2 ×10⁻⁶ cm/s, the Activity (Enterococcus faecium [11]) was 99.3% and the Activity (Enterococcus faecium [12]) was 1 log10CFU. The recovery [13] was 80%, the Activity (Enterococcus faecium [14]; time 3 day) was 90% and the logD at 2.333 h [15] was 1.55. For the same compound, the Activity (Enterococcus faecium [16]) was 1.98 log10CFU, the Activity (Enterococcus faecium [17]) was 2.16 log10CFU and the solubility [18] was over 200 µM.
`CC(=O)Nc1nnc(S(N)(=O)=O)s1` [ACETAZOLAMIDE] showed an Activity (Enterococcus faecium [1]) of 99.7%, an MIC (Enterococcus faecium [2]) of 1 µg/mL (≈ 4.5 µM) and an Activity (Enterococcus faecium [3]) of 2.59 log10CFU. For the same compound, the Activity (Enterococcus faecium [6]; time 5.0 day) was “Active”, the Activity (Enterococcus faecium [8]) was 99.7% and the Activity (Enterococcus faecium [11]) was 99.3%. The Activity (Enterococcus faecium [12]) was 1 log10CFU, the Activity (Enterococcus faecium [14]; time 3 day) was 90% and the Activity (Enterococcus faecium [16]) was 2.59 log10CFU. It also gave an Activity (Enterococcus faecium [17]) of 2.16 log10CFU.
Work on `NS(=O)(=O)c1nnc(NC(=O)CN2CCOCC2)s1` yielded an Activity (Enterococcus faecium [1]) of 97.6%, an MIC (Enterococcus faecium [2]) of 1 µg/mL (≈ 3.25 µM) and an Activity (Enterococcus faecium [3]) of 1.92 log10CFU. The Activity (Enterococcus faecium [6]; time 5 day) was 92.6%, the logD at 2.333 h [7] was -1.38 and the Activity (Enterococcus faecium [8]) was 98.8%. The Activity (Enterococcus faecium [9]) was 1.13 log10CFU, the Activity (Enterococcus faecium [11]) was 99.3% and the Activity (Enterococcus faecium [12]) was 1 log10CFU. It also gave an Activity (Enterococcus faecium [14]; time 3 day) of 90%, a logD at 2.333 h [15] of -0.97 and an Activity (Enterococcus faecium [16]) of 1.62 log10CFU. The Activity (Enterococcus faecium [17]) was 2.16 log10CFU and the solubility [18] was 127 µM (≈ 39 µg/mL).
Compound `NS(=O)(=O)c1nnc(NC(=O)CCC2CCCCC2)s1` has an Activity (Enterococcus faecium [1]) of 94.1%, an MIC (Enterococcus faecium [2]) of 0.03 µg/mL (≈ 0.0942 µM) and an Activity (Enterococcus faecium [3]) of 1.57 log10CFU. For the same compound, the efflux ratio [4] was 2.17, the Activity (Enterococcus faecium [6]; time 5 day) was 92.6% and the logD at 2.333 h [7] was 2.26. It also gave an Activity (Enterococcus faecium [8]) of 97.3%, an Activity (Enterococcus faecium [9]) of 1.13 log10CFU and an Activity (Enterococcus faecium [11]) of 99.3%. It also gave an Activity (Enterococcus faecium [12]) of 1 log10CFU, a recovery [13] of 35% and an Activity (Enterococcus faecium [14]; time 3 day) of 90%. For the same compound, the logD at 2.333 h [15] was 2.47, the Activity (Enterococcus faecium [16]) was 1.13 log10CFU and the Activity (Enterococcus faecium [17]) was 2.16 log10CFU. For the same compound, the solubility [18] was 33 µM (≈ 10.5 µg/mL).
For `CC(=O)NC[C@H]1CN(c2ccc(N3CCOCC3)c(F)c2)C(=O)O1` [LINEZOLID], the MIC (Enterococcus faecium [2]) was 1 µg/mL (≈ 2.96 µM), the Activity (Enterococcus faecium [6]; time 5 day) was 86.5% and the Activity (Enterococcus faecium [9]) was 0.87 log10CFU. The Activity (Enterococcus faecium [11]) was 91.5%, the Activity (Enterococcus faecium [14]; time 3.0 day) was “Active” and the Activity (Enterococcus faecium [17]) was 1.07 log10CFU.
